Laboratory results published in ChEMBL document CHEMBL4261553 (Medchemcomm, 2017).

Columns and labels:
[1] = target: T1, 5-hydroxytryptamine receptor 1A (Homo sapiens, UniProt P08908); test: Displacement of [3H]-8-OH-DPAT from human 5-HT1A receptor expressed in CHOK1 cell membranes after 60 mins by microbeta scintillation counting method
T1 sequence (P08908 whole entry): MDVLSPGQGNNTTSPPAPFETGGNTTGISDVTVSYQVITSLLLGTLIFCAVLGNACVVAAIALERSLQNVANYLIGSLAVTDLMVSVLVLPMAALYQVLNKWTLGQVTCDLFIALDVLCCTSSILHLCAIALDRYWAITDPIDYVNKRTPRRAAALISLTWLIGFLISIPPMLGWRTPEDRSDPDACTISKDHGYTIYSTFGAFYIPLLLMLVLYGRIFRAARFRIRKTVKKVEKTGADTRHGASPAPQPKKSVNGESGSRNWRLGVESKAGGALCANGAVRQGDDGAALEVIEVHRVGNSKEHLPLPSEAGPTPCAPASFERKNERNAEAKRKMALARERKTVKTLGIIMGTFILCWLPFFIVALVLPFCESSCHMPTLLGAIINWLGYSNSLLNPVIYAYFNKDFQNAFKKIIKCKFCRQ
In short: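 Membranes from CHO-K1 cells stably expressing human receptor, 10 µg protein/well, in 50 mM Tris pH 7.4 with 10 mM MgSO4, 0.5 mM EDTA, 0.1% ascorbic acid. Compounds at 6 concentrations, 10^-10 to 10^-5 M final, in duplicate; 27 °C. GF/C filtration, cold Tris washes. Ki by one-site fit and Cheng–Prusoff.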

[2] = target: 5-hydroxytryptamine receptor 2A (Homo sapiens, UniProt P28223); test: Displacement of [3H]-ketanserin from human 5-HT2A receptor expressed in CHOK1 cell membranes after 60 mins by microbeta scintillation counting method; format: cell-based
5-hydroxytryptamine receptor 2A, sequence (P28223 whole entry): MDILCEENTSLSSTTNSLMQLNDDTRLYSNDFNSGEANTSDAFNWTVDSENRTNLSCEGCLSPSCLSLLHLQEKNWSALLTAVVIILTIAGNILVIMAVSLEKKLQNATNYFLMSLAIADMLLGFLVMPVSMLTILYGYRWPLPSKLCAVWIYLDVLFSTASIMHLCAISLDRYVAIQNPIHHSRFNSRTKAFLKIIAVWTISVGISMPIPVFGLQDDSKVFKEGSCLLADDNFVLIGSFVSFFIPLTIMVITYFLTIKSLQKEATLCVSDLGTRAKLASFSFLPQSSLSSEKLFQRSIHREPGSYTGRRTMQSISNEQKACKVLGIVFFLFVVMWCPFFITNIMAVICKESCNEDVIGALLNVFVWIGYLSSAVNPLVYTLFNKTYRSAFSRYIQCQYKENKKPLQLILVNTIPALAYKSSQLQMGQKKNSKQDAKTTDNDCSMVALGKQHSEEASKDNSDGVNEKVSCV

Structure (SMILES)	Ki [1]	Ki [2]
CC(=O)c1c(C)cc2oc(=O)cc(C)c2c1OCCCN1CCN(c2ccccc2F)CC1	0.3 nM	28 nM
Cc1cc(OCCCN2CCOCC2)c2c(C)cc(=O)oc2c1	1300 nM	> 10000 nM
COc1cccc(N2CCN(CCCOc3c(C(C)=O)c(C)cc4oc(=O)cc(C)c34)CC2)c1	0.4 nM	48 nM
CC(=O)c1c(C)cc2oc(=O)cc(C)c2c1OCCCCN1CCOCC1	250 nM	4460 nM
Cc1cc(OCCCCN2CCN(c3ccncc3)CC2)c2c(C)cc(=O)oc2c1	389 nM	> 5000 nM
Cc1cc(OCCCN2CCN(c3cnccn3)CC2)c2c(C)cc(=O)oc2c1	186 nM	4570 nM
Cc1cc(OCCCN2CCN(c3ccc([N+](=O)[O-])cc3)CC2)c2c(C)cc(=O)oc2c1	1210 nM	> 10000 nM
COc1cccc(N2CCN(CCCCOc3c(C(C)=O)c(C)cc4oc(=O)cc(C)c34)CC2)c1	15 nM	520 nM
CC(=O)c1c(C)cc2oc(=O)cc(C)c2c1OCCCCN1CCN(c2ccc(Cl)cc2)CC1	7 nM	1.7 nM
Cc1cc(OCCCCN2CCN(c3cccc(Cl)c3Cl)CC2)c2c(C)cc(=O)oc2c1	8 nM	167 nM
CC(=O)c1c(C)cc2oc(=O)cc(C)c2c1OCCCCN1CCN(c2ccncc2)CC1	308 nM	1590 nM
Cc1cc(OCCCCN2CCOCC2)c2c(C)cc(=O)oc2c1	3500 nM	> 10000 nM
COc1cccc(N2CCN(CCCOc3cc(C)cc4oc(=O)cc(C)c34)CC2)c1	6 nM	106 nM
CC(=O)c1c(C)cc2oc(=O)cc(C)c2c1OCCCN1CCN(c2cccc(Cl)c2Cl)CC1	0.4 nM	66 nM
CC(=O)c1c(C)cc2oc(=O)cc(C)c2c1OCCCN1CCN(c2cnccn2)CC1	11 nM	3000 nM
Cc1cc(OCCCCN2CCN(c3cnccn3)CC2)c2c(C)cc(=O)oc2c1	6.7 nM	2300 nM
CC(=O)c1c(C)cc2oc(=O)cc(C)c2c1OCCCN1CCN(c2ccncc2)CC1	154 nM	> 10000 nM
Cc1cc(OCCCN2CCN(c3ccccc3C#N)CC2)c2c(C)cc(=O)oc2c1	3 nM	200 nM
Cc1cc(OCCCCN2CCN(c3ccc([N+](=O)[O-])cc3)CC2)c2c(C)cc(=O)oc2c1	809 nM	> 10000 nM
CC(=O)c1c(C)cc2oc(=O)cc(C)c2c1OCCCCN1CCN(c2cccc(Cl)c2Cl)CC1	250 nM	2650 nM
Cc1cc(OCCCN2CCN(c3ccc(Cl)cc3)CC2)c2c(C)cc(=O)oc2c1	161 nM	70 nM
CC(=O)c1c(C)cc2oc(=O)cc(C)c2c1OCCCN1CCOCC1	850 nM	> 10000 nM
CC(=O)c1c(C)cc2oc(=O)cc(C)c2c1OCCCN1CCN(c2ccc(Cl)cc2)CC1	1.2 nM	4 nM
Cc1cc(OCCCN2CCN(c3ccncc3)CC2)c2c(C)cc(=O)oc2c1	450 nM	> 5000 nM

Continued by falling Ki [1], values first:

Ki [1]	Ki [2]	Structure (SMILES)
159 nM	286 nM	CC(=O)c1c(C)cc2oc(=O)cc(C)c2c1OCCCN1CCN(c2ccc([N+](=O)[O-])cc2)CC1
60 nM	465 nM	Cc1cc(OCCCCN2CCN(c3ccc(Cl)cc3)CC2)c2c(C)cc(=O)oc2c1
33 nM	46 nM	CC(=O)c1c(C)cc2oc(=O)cc(C)c2c1OCCCCN1CCN(c2ccc([N+](=O)[O-])cc2)CC1
4.8 nM	2500 nM	CC(=O)c1c(C)cc2oc(=O)cc(C)c2c1OCCCCN1CCN(c2cnccn2)CC1
4 nM	42 nM	Cc1cc(OCCCN2CCN(c3cccc(Cl)c3Cl)CC2)c2c(C)cc(=O)oc2c1
3 nM	55 nM	Cc1cc(OCCCN2CCN(c3ccccc3F)CC2)c2c(C)cc(=O)oc2c1
1.7 nM	120 nM	Cc1cc(OCCCCN2CCN(c3ccccc3F)CC2)c2c(C)cc(=O)oc2c1
1.5 nM	112 nM	Cc1cc(OCCCCN2CCN(c3ccccc3C#N)CC2)c2c(C)cc(=O)oc2c1
1 nM	184 nM	COc1cccc(N2CCN(CCCCOc3cc(C)cc4oc(=O)cc(C)c34)CC2)c1
0.7 nM	9 nM	CC(=O)c1c(C)cc2oc(=O)cc(C)c2c1OCCCCN1CCN(c2ccccc2F)CC1
0.3 nM	64 nM	CC(=O)c1c(C)cc2oc(=O)cc(C)c2c1OCCCN1CCN(c2ccccc2C#N)CC1
